Here are results for 22 compounds from ChEMBL document CHEMBL1143390 (Bioorg Med Chem, 2009).

One series has as its system CCRF-CEM. Briefly: Cytotoxicity against human CEM cells after 3 days by MTT assay. It counts as cell-based. Conditions: 72 h. In a few lines:
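CEM T-lymphoblastoid cells in log phase, seeded at 2.5×10^3 cells/well with 10-fold serial dilutions of drug. Incubated 3 days at 37 °C in humidified 5% CO2-air. MTT dye added overnight, then solubilization for 5 h and read at 570 nm. IC50 from the concentration-response curve by the median effect method.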

The nature of series [1]: Chemical stability in phosphate buffer assessed as hydrolysis half life at pH 2.0. Format: physicochemical. In a few lines:
(§1)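 Prodrug, 1 mM in DMSO, diluted into 10 mM phosphate buffer at pH 2.0 or 7.4, ionic strength 0.1 set with NaCl, final 5% DMSO. Held at 37 ± 0.5 °C in screw-capped vials. Samples drawn over time, filtered and analysed by HPLC. Half-life from linear regression of a pseudo-first-order plot.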

Series [2] is described as follows: Chemical stability in phosphate buffer assessed as hydrolysis half life at pH 7.4. It counts as physicochemical. The essentials:
as §1

Series [3] in a line: Chemical stability in Tris-HCl buffer assessed as hydrolysis half life at pH 8 in presence of porcine esterase. It counts as physicochemical. Conditions: pig, isolated protein. The essentials: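 Prodrug at 1.4 mM final in pH 8.0 Tris-HCl with 5% DMSO and 20 μg/mL porcine esterase, incubated at 37 ± 0.5 °C. Aliquots quenched in ice-cold methanol/acetonitrile 1/1, filtered and analysed by HPLC. Enzyme activity checked with ethyl butyrate substrate.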

Series [4] deals with Human immunodeficiency virus 1. Briefly: Antiviral activity against HIV1 LAI infected in PBM cells. Conditions: Human immunodeficiency virus 1, LAI, PBMC.
The test system of a further series is PBMC. The experiment in a line: Cytotoxicity against human PBM cells after 4 days by MTT assay. Conditions: 96 h. A general note: Tetrazolium dyes change colour on reduction, which living cells bring about.
The next series relates to Vero. Briefly: Cytotoxicity against african green monkey Vero cells after 2 days by MTT assay. Conditions: Chlorocebus sabaeus, 48 h.

A word on the IC50: it is the concentration that gives 50% inhibition. By EC50 is commonly meant the concentration at which the effect is half-maximal. The term EC90 denotes the concentration at which the effect reaches the 90% level. For `Cc1cn([C@H]2CO[C@@H](COC(=O)[C@@H](N)Cc3c[nH]c4ccccc34)O2)c(=O)[nH]c1=O.Cl`, the IC50 in the series with CCRF-CEM, in the series with PBMC and in the series with Vero was over 100 µM in each case. Moreover, the t1/2 in series [1] was determined as 5.33 h; in series [2] it was 7 h; in series [3], 0.297 h. Moreover, the midpoint of the response in series [4], the EC50, lay at 1.7 µM. Further, the EC90 in series [4] was 8 µM.

Turning to `CC(=O)OC[C@@H]1OC[C@H](n2cc(C)c(=O)[nH]c2=O)O1`, the IC50 in the series on CCRF-CEM is 99.4 µM; in the series on PBMC, over 100 µM; in the series with Vero, over 100 µM. Moreover, the t1/2 in series [1] worked out at 26.33 h; in series [2], 44.17 h; in series [3] it was 0.272 h. For the same compound, the EC50 in series [4] was 2.9 µM. Further, the EC90 in series [4] worked out at 12.3 µM.

As to `Cc1cn([C@H]2CO[C@@H](COC(=O)[C@H](N)Cc3ccccc3)O2)c(=O)[nH]c1=O.Cl`, the 50% inhibitory concentration (IC50) in the series on CCRF-CEM, with PBMC and with Vero was over 100 µM in each case. Also, the t1/2 in series [1] was 7.17 h; in series [2] it was 15.7 h; in series [3] it was 0.26 h. Also, the EC50 in series [4] stood at 1 µM. For the same compound, the EC90 in series [4] amounted to 5.2 µM.

As for `CCCCCCCCCCCC(=O)OC[C@@H]1OC[C@H](n2cc(C)c(=O)[nH]c2=O)O1`, the IC50 in the series on CCRF-CEM, with PBMC and with Vero was over 100 µM each time. For the same compound, in series [3], the t1/2 came to 0.683 h. In series [4], a half-maximal response (EC50) required 0.4 µM. In series [4], the 90% effect level (EC90) was put at 3.2 µM.

With `Cc1cn([C@H]2CO[C@@H](COC(=O)[C@@H]3CCCN3)O2)c(=O)[nH]c1=O.Cl`, the IC50 in the series with CCRF-CEM, in the series on PBMC and in the series on Vero was over 100 µM each time. The t1/2 is 3.83 h in series [1], 6.33 h in series [2] and 0.227 h in series [3]. For the same compound, in series [4], the EC50 worked out at 1.4 µM. Besides, the EC90 in series [4] is 7.3 µM.

As to `Cc1cn([C@H]2CO[C@@H](COC(=O)[C@@H](N)CCC(=O)O)O2)c(=O)[nH]c1=O.Cl`, the IC50 in the series on CCRF-CEM, with PBMC and in the series with Vero was over 100 µM throughout. Moreover, the t1/2 in series [1] was 3.17 h; in series [2] it was 4 h; in series [3] it was 0.223 h. The EC50 in series [4] worked out at 0.89 µM. In series [4], this compound registered an EC90 of 6.3 µM.

Take `Cc1cn([C@H]2CO[C@@H](COC(=O)CN)O2)c(=O)[nH]c1=O.Cl`: the half-inhibitory concentration (IC50) with CCRF-CEM, in the series on PBMC and in the series with Vero was over 100 µM in each case. Besides, the t1/2 was determined as 8.67 h in series [1], 22 h in series [2] and 0.207 h in series [3]. The same compound yielded an EC50 in series [4] of 2.5 µM. Besides, the 90% effect level in series [4] (EC90) was put at 8.4 µM.

Turning to `Cc1cn([C@H]2CO[C@@H](COC(=O)[C@H](C)N)O2)c(=O)[nH]c1=O.Cl`, the IC50 in the series with CCRF-CEM, with PBMC and in the series with Vero was over 100 µM each time. For the same compound, the t1/2 in series [1] was found to be 14.5 h; in series [2] it was 26.67 h; in series [3] it was 0.232 h. In series [4], it took 0.98 µM to reach a half-maximal effect (EC50). This compound also displayed an EC90 in series [4] of 8.3 µM.

Consider `Cc1cn([C@H]2CO[C@@H](COC(=O)C3CCCCC3)O2)c(=O)[nH]c1=O`, for which the IC50 in the series with CCRF-CEM, with PBMC and in the series with Vero was over 100 µM in each case. In addition, the t1/2 was determined as 30.83 h in series [1], 53.33 h in series [2] and 0.322 h in series [3]. Further, in series [4], the EC50 is 1.3 µM. This compound also gave an EC90 in series [4] of 3.9 µM.

For the compound `Cc1cn([C@H]2CO[C@@H](COC(=O)C(C)(C)N)O2)c(=O)[nH]c1=O.Cl`, the half-inhibitory concentration (IC50) in the series with CCRF-CEM, with PBMC and in the series on Vero was over 100 µM throughout. In addition, the t1/2 in series [1] is 15.3 h; in series [2], 31.17 h; in series [3], 0.223 h. The EC50 in series [4] came to 2.2 µM. The compound also yielded an EC90 in series [4] of 7.6 µM.

With `Cc1cn([C@H]2CO[C@@H](COC(=O)[C@@H](N)C(C)C)O2)c(=O)[nH]c1=O.Cl`, the IC50 with CCRF-CEM, with PBMC and with Vero was over 100 µM throughout. Also, the results for the t1/2 in series [1], in series [2] and in series [3] were 16 h, 36.67 h and 0.315 h, respectively. The EC50 in series [4] turned out to be 0.56 µM. Moreover, the EC90 in series [4] was 4.9 µM.

As to `Cc1cn([C@H]2CO[C@@H](COC(=O)[C@@H](N)Cc3ccccc3)O2)c(=O)[nH]c1=O.Cl`, the IC50 with CCRF-CEM, in the series on PBMC and with Vero was over 100 µM throughout. Further, the results for the t1/2 in series [1], in series [2] and in series [3] were 9.17 h, 17.83 h and 0.243 h, respectively. In series [4], this compound gave an EC50 of 0.88 µM. The EC90 in series [4] was 4.4 µM.

Consider `Cc1cn([C@H]2CO[C@@H](COC(=O)C(C)(C)C)O2)c(=O)[nH]c1=O`, for which the IC50 in the series on CCRF-CEM was over 100 µM; with PBMC, over 100 µM; with Vero, 18.1 µM. Further, the t1/2 in series [1] was found to be 21.67 h; in series [2], 46.33 h; in series [3], 0.283 h. In series [4], the EC50 turned out to be 1.3 µM. In series [4], this compound had an EC90 of 14.5 µM.

In series [4], `Cc1cn([C@H]2C[C@H](N=[N+]=[N-])[C@@H](CO)O2)c(=O)[nH]c1=O` [ZIDOVUDINE] returned an EC90 of 0.04 µM. Besides, the IC50 with PBMC is over 100 µM.

Take `CCCCC(=O)OC[C@@H]1OC[C@H](n2cc(C)c(=O)[nH]c2=O)O1`: the IC50 is over 100 µM with CCRF-CEM, over 100 µM in the series on PBMC and 49 µM with Vero. The t1/2 in series [1] was 26.67 h; in series [2], 53 h; in series [3], 0.308 h. Also, the EC50 in series [4] is 0.4 µM. In series [4], the EC90 was 2.5 µM.

Take `Cc1cn([C@H]2CO[C@@H](COC(=O)[C@H](N)C(C)C)O2)c(=O)[nH]c1=O.Cl`: the 50% inhibitory concentration (IC50) in the series with CCRF-CEM, in the series on PBMC and with Vero was over 100 µM each time. Moreover, the t1/2 is 12.2 h in series [1], 30 h in series [2] and 0.323 h in series [3]. In series [4], this compound showed an EC50 of 0.98 µM. Also, the EC90 in series [4] is 6.5 µM.

In the case of `Cc1cn([C@H]2CO[C@@H](COC(=O)[C@@H](N)CC(C)C)O2)c(=O)[nH]c1=O.Cl`, the 50% inhibitory concentration (IC50) in the series on CCRF-CEM, in the series on PBMC and in the series with Vero was over 100 µM throughout. In addition, the t1/2 was 14.5 h in series [1], 35.83 h in series [2] and 0.298 h in series [3]. A half-maximal response in series [4] (EC50) required 3.3 µM. Besides, in series [4], the 90% effect level (EC90) was put at 12.4 µM.

As to `Cc1cn([C@H]2CO[C@@H](COC(=O)C3CC3)O2)c(=O)[nH]c1=O`, the IC50 in the series with CCRF-CEM, with PBMC and in the series with Vero was over 100 µM throughout. The results for the t1/2 in series [1], in series [2] and in series [3] were 20 h, 46.67 h and 0.288 h, respectively. This compound yielded an EC50 in series [4] of 4.7 µM. Besides, the EC90 in series [4] was found to be 15.1 µM.

On to `CC[C@H](C)[C@H](N)C(=O)OC[C@@H]1OC[C@H](n2cc(C)c(=O)[nH]c2=O)O1.Cl`, for which the IC50 in the series on CCRF-CEM, with PBMC and in the series on Vero was over 100 µM in each case. Besides, the t1/2 in series [1] amounted to 13.3 h; in series [2], 34 h; in series [3], 0.292 h. This compound also gave an EC50 in series [4] of 3 µM. The same compound came in with an EC90 in series [4] of 9.9 µM.

For the compound `CCCCCCCCCCCCCCCC(=O)OC[C@@H]1OC[C@H](n2cc(C)c(=O)[nH]c2=O)O1`, the results for the IC50 in the series with CCRF-CEM, in the series on PBMC and in the series with Vero were over 100 µM, over 100 µM and 92.2 µM, respectively. Moreover, the t1/2 in series [3] is 0.8 h. The compound also registered an EC50 in series [4] of 23.5 µM. The compound further yielded an EC90 in series [4] of over 100 µM.

For the compound `Cc1cn([C@H]2CO[C@@H](COCOC(=O)C(C)(C)C)O2)c(=O)[nH]c1=O`, the IC50 with CCRF-CEM, with PBMC and with Vero was over 100 µM throughout. Moreover, in series [3], the t1/2 worked out at 0.293 h. The same compound showed an EC50 in series [4] of 1.4 µM. Besides, the EC90 in series [4] was found to be 9.7 µM.

Take `CCCCCCCC(=O)OC[C@@H]1OC[C@H](n2cc(C)c(=O)[nH]c2=O)O1`: the IC50 in the series with CCRF-CEM, in the series on PBMC and with Vero was over 100 µM each time. The figures for the t1/2 in series [1], in series [2] and in series [3] were 30 h, 54.17 h and 0.483 h, respectively. In series [4], this compound returned an EC50 of 0.6 µM. This compound also registered an EC90 in series [4] of 4.3 µM.
